Assay results from ChEMBL document CHEMBL1129032, “Synthesis and phospholipase A2 inhibitory activity of thielocin B3 derivatives” (J Med Chem, 1996).

Columns and labels:
Phospholipase A2 = Phospholipase A2 (Homo sapiens, UniProt P04054); test: In vitro inhibition of human recombinant secretory Phospholipase A2 (group I).
How it was run: (§1)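 PLA2 enzymes: recombinant human group I or II, or group II purified from rat platelets (single ~14 kDa band on SDS-PAGE). Substrate was 1-palmitoyl-2-[1-14C]linoleoyl-PE diluted with egg-yolk PE to 2000 dpm/nmol. Reaction started by adding enzyme, adjusted so hydrolysis stayed below 20%. Compounds in DMSO (2% final) against a DMSO control. IC50 read graphically from % inhibition vs log concentration, three independent experiments in duplicate.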

[1] = target: T1, Phospholipase A2, membrane associated (Rattus norvegicus, UniProt P14423); test: In vitro inhibition of rat secretory Phospholipase A2 (group II).; how it was run: as §1
T1 sequence (P14423 whole entry): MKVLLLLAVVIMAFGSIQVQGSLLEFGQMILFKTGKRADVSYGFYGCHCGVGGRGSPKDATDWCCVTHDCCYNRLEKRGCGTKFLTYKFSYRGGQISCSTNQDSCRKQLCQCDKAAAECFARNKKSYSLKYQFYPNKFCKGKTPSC

[2] = target: T2, Phospholipase A2, membrane associated (Homo sapiens, UniProt P14555); test: In vitro inhibition of human recombinant secretory Phospholipase A2 (group II).; how it was run: as §1
T2 sequence (P14555 whole entry): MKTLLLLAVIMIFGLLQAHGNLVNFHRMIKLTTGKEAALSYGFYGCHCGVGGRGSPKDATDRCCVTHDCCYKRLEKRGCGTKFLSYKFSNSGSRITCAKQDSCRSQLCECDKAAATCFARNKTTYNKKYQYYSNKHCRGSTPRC

Rattus norvegicus [3] = species on record: Rattus norvegicus; test: Inhibition of A-23187 stimulated Arachidonic acid production from rat platelets by 10 uM.; type: functional; design: scale not given: the % may be the effect or the level left
How it was run: (§2)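 Rat platelets from citrate-dextrose blood with PGE1 were sedimented and labelled with [3H]AA (20 µCi/mL, 2.0 h, room temperature), gel-filtered, and used at 5 × 10^8 cells/mL. Stimulation used A23187 2 µM (DMSO 0.4%) plus compound (DMSO 0.2%), stopped with 0.1 N HCl. [3H]AA and [3H]TXB2 were separated by TLC and counted. Result given as % of A23187-induced increase over DMSO control, mean ± SEM of three experiments.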

Rattus norvegicus [4] = species on record: Rattus norvegicus; test: Inhibition of A-23187 stimulated Thromboxane B2 production from rat platelets by 10 uM.; type: functional; design: scale not given: the % may be the effect or the level left; how it was run: as §2
[5] = target: T1, Phospholipase A2, membrane associated; test: In vitro inhibition of rat secretory Phospholipase A2 (group II); No inhibition.; how it was run: as §1
[6] = target: T2, Phospholipase A2, membrane associated; test: In vitro inhibition of human recombinant secretory Phospholipase A2 (group II); No inhibition.; how it was run: as §1

Chain of Phospholipase A2 (P04054 whole entry): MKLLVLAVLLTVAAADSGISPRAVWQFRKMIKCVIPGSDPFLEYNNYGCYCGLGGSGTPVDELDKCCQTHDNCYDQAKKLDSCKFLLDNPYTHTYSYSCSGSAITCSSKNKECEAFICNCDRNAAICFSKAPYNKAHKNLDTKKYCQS

SMILES | IC50 (Phospholipase A2) [nM] | IC50 [1] [nM] | IC50 [2] [nM] | IC50 [5] | IC50 [6] | Activity (Rattus norvegicus [3]) [%] | Activity (Rattus norvegicus [4]) [%]
COc1c(C)c(OC(=O)c2c(C)c(C)c(OC(=O)C3=C(C)[C@@](C)(O)C4(O)Oc5c(C)c(OC)c(C(=O)Oc6c(C)c(C)c(C(=O)O)c(OC)c6C)c(C)c5C[C@@]4(C)C3=O)c(C)c2OC)c(C)c(C)c1C(=O)O (stereo partly drawn) [THIELOCIN A1] | 135000 | 3.3 | 12000 |  |  |  | 
COc1ccc(Sc2ccc(OC)c(C(=O)Oc3c(C)c(C)c(C(=O)Oc4c(C)c(C)c(C(=O)OCOC(=O)C(C)(C)C)c(OC)c4C)c(OC)c3C)c2)cc1C(=O)Oc1c(C)c(C)c(C(=O)Oc2c(C)c(C)c(C(=O)OCOC(=O)C(C)(C)C)c(OC)c2C)c(OC)c1C | > 100000 |  |  | Not Active | Not Active |  | 
COc1ccc(Sc2ccc(OC)c(C(=O)Oc3c(C)c(C)c(C(=O)O)c(OC)c3C)c2)cc1C(=O)Oc1c(C)c(C)c(C(=O)O)c(OC)c1C | > 100000 | 2500 | 4800 |  |  |  | 
COc1ccc(Oc2ccc(OC)c(C(=O)Oc3c(C)c(C)c(C(=O)O)c(OC)c3C)c2)cc1C(=O)Oc1c(C)c(C)c(C(=O)O)c(OC)c1C | > 100000 | 3400 | 75000 |  |  |  | 
CCN(CC)CCCC(C)Nc1c2ccc(Cl)cc2nc2ccc(OC)cc12 (stereo not drawn) [QUINACRINE] |  | 320000 | 76000 |  |  |  | 
COc1ccc(Sc2ccc(OC)c(C(=O)Oc3c(C)c(C)c(C(=O)Oc4c(C)c(C)c(C(=O)O)c(OC)c4C)c(OC)c3C)c2)cc1C(=O)O | 100000 | 2100 | 4100 |  |  |  | 
COc1ccc(S(=O)(=O)c2ccc(OC)c(C(=O)Oc3c(C)c(C)c(C(=O)Oc4c(C)c(C)c(C(=O)O)c(OC)c4C)c(OC)c3C)c2)cc1C(=O)Oc1c(C)c(C)c(C(=O)Oc2c(C)c(C)c(C(=O)O)c(OC)c2C)c(OC)c1C | 9000 | 50 | 69 |  |  |  | 
COc1c(C)c(OC)c(C(=O)Oc2c(C)c(C)c(C(=O)O)c(OC)c2C)c(C)c1Cc1c(C)c(C(=O)Oc2c(C)c(C)c(C(=O)O)c(OC)c2C)c(OC)c(C)c1OC | 90000 | 4600 | 2800 |  |  |  | 
CC1=C(CC/C(C)=C/CCC2=CC[C@H](C3=CC(=O)O[C@H]3O)O[C@H]2O)C(C)(C)CCC1 [MANOALIDE] |  | 2000 | 1500 |  |  |  | 
COc1c(C)c(OC)c(C(=O)O)c(C)c1Cc1c(C)c(C(=O)Oc2c(C)c(C)c(C(=O)Oc3c(C)c(C)c(C(=O)O)c(OC)c3C)c(OC)c2C)c(OC)c(C)c1OC | > 100000 | 3000 | 3000 |  |  |  | 
COc1c(C)c(OC(=O)c2c(C)c(C)c(OC(=O)c3c(C)c(CN[C@@H](C)c4ccccc4)c(O)c(C)c3O)c(C)c2OC)c(C)c(C)c1C(=O)O | 60000 | 360 | 840 |  |  |  | 

Further lines, with some results ahead:

IC50 (Phospholipase A2) [nM] | IC50 [1] [nM] | IC50 [2] [nM] | IC50 [5] | IC50 [6] | SMILES | Activity (Rattus norvegicus [3]) [%] | Activity (Rattus norvegicus [4]) [%]
> 100000 | 950 | 2400 |  |  | Cc1c(O)c(Cc2c(C)c(C(=O)Oc3c(C)c(C)c(C(=O)Oc4c(C)c(C)c(C(=O)O)c(O)c4C)c(O)c3C)c(O)c(C)c2O)c(C)c(C(=O)Oc2c(C)c(C)c(C(=O)Oc3c(C)c(C)c(C(=O)O)c(O)c3C)c(O)c2C)c1O |  | 
18000 | 12 | 76 |  |  | COc1c(C)c(OC(=O)c2c(C)c(C)c(OC(=O)c3c(C)cc(O)c(Cc4c(C)c(C(=O)Oc5c(C)c(C)c(C(=O)Oc6c(C)c(C)c(C(=O)O)c(OC)c6C)c(OC)c5C)c(O)c(C)c4O)c3O)c(C)c2OC)c(C)c(C)c1C(=O)O [THIELOCIN B3] | 60.3 | 43.7
> 100000 | 120 | 230 |  |  | COc1c(C)c(OC(=O)c2c(C)c(C)c(OC(=O)c3cccc(C(=O)Oc4c(C)c(C)c(C(=O)Oc5c(C)c(C)c(C(=O)O)c(OC)c5C)c(OC)c4C)c3)c(C)c2OC)c(C)c(C)c1C(=O)O | 49.2 | 0.1
6500 | 42 | 100 |  |  | COc1ccc(Oc2ccc(OC)c(C(=O)Oc3c(C)c(C)c(C(=O)Oc4c(C)c(C)c(C(=O)O)c(OC)c4C)c(OC)c3C)c2)cc1C(=O)Oc1c(C)c(C)c(C(=O)Oc2c(C)c(C)c(C(=O)O)c(OC)c2C)c(OC)c1C | 9 | 0
60000 | 40 | 940 |  |  | COc1c(C)c(OC(=O)c2c(C)c(C)c(OC(=O)CCC(=O)Oc3c(C)c(C)c(C(=O)Oc4c(C)c(C)c(C(=O)O)c(OC)c4C)c(OC)c3C)c(C)c2OC)c(C)c(C)c1C(=O)O |  | 
100000 | 880 | 5800 |  |  | COc1c(C)c(OC(=O)c2c(C)c(C)c(OC(=O)c3cc(=O)cc(C(=O)Oc4c(C)c(C)c(C(=O)Oc5c(C)c(C)c(C(=O)O)c(OC)c5C)c(OC)c4C)o3)c(C)c2OC)c(C)c(C)c1C(=O)O | 55.2 | 46.3
11000 | 120 | 260 |  |  | COc1ccc([S+]([O-])c2ccc(OC)c(C(=O)Oc3c(C)c(C)c(C(=O)Oc4c(C)c(C)c(C(=O)O)c(OC)c4C)c(OC)c3C)c2)cc1C(=O)Oc1c(C)c(C)c(C(=O)Oc2c(C)c(C)c(C(=O)O)c(OC)c2C)c(OC)c1C |  | 
> 100000 | 330 | 2200 |  |  | COc1c(C)c(OC(=O)c2c(C)c(C)c(OC(=O)/C=C/C(=O)Oc3c(C)c(C)c(C(=O)Oc4c(C)c(C)c(C(=O)O)c(OC)c4C)c(OC)c3C)c(C)c2OC)c(C)c(C)c1C(=O)O | 70.7 | 65.8
> 100000 | 130 | 190 |  |  | COc1c(C)c(OC)c(C(=O)Oc2c(C)c(C)c(C(=O)Oc3c(C)c(C)c(C(=O)O)c(OC)c3C)c(OC)c2C)c(C)c1Cc1c(C)c(C(=O)Oc2c(C)c(C)c(C(=O)Oc3c(C)c(C)c(C(=O)O)c(OC)c3C)c(OC)c2C)c(OC)c(C)c1OC |  | 
6600 | 35 | 240 |  |  | COc1cc(OC)c(C(=O)Oc2c(C)c(C)c(C(=O)Oc3c(C)c(C)c(C(=O)O)c(OC)c3C)c(OC)c2C)cc1Oc1cc(C)c(OC)c(C(=O)Oc2c(C)c(C)c(C(=O)Oc3c(C)c(C)c(C(=O)O)c(OC)c3C)c(OC)c2C)c1 | 19.7 | 0
55000 | 49 | 130 |  |  | COc1ccc(Sc2ccc(OC)c(C(=O)Oc3c(C)c(C)c(C(=O)Oc4c(C)c(C)c(C(=O)O)c(OC)c4C)c(OC)c3C)c2)cc1C(=O)Oc1c(C)c(C)c(C(=O)Oc2c(C)c(C)c(C(=O)O)c(OC)c2C)c(OC)c1C | 2.8 | 0
